# ChEMBL document CHEMBL4190232, “Isoflavones and Rotenoids from the Leaves of Millettia oblata ssp. teitensis” (J Nat Prod, 2017)
# Calls of active or inactive are those of the source. The rule behind the calls is not given here.
# Legend:
# MDA-MB-231 = assay: Cytotoxicity against human MDA-MB-231 cells assessed as reduction in cell viability after 72 hrs by alamarBlue assay; assay type: functional, cell-based; details: MDA-MB-231, 72 h
# Summary of the method: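 MDA-MB-231 cells grown in DMEM with 10% FBS, 2 mM L-glutamine, penicillin/streptomycin, 37 °C, 5% CO2. Seeded at 10⁴ cells/well, preincubated 24 h, then compound or DMSO vehicle (0.1% or 1.0% v/v) for 72 h. Viability by Alamar Blue, absorbance at 570 nm (600 nm reference), as % of vehicle control; six replicates, at least six independent experiments.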
# Mus musculus = species on record: Mus musculus; assay: Inhibition of cap/HCV-mediated translation in mouse Krebs2 cell free extract expressing FF/HCV/IRES-Ren mRNA reporter transcript assessed as reduction in luciferase production at 20 uM after 60 mins; assay type: functional
# Summary of the method: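 Compound stocks were 10 mM in DMSO, diluted to 200 μM in water, and tested at a final 20 μM in Krebs-2 translation extracts. The extracts were programmed with bicistronic Firefly–HCV IRES–Renilla luciferase mRNA. Reactions ran for 60 min at 30 °C, after which luciferase activities were measured.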
# HepG2 = assay: Cytotoxicity against human HepG2 cells assessed as reduction in cell viability by MTT assay; assay type: functional, cell-based
# [1] = Cytotoxicity against mouse C26 cells assessed as reduction in cell viability by MTT assay; assay type: functional, cell-based
# [2] = test system: Lewis lung carcinoma cell line; assay: Cytotoxicity against mouse LL/2 cells assessed as reduction in cell viability by MTT assay; assay type: functional, cell-based
# B16 = assay: Cytotoxicity against mouse B16 cells assessed as reduction in cell viability by MTT assay; assay type: functional, cell-based
SMILES,IC50 (MDA-MB-231) [µM],inhibition (Mus musculus),other results
COc1ccc2c(=O)c(-c3cc(OC)c4c(c3OC)OCO4)coc2c1,168,inactive,–
COc1cc2c(cc1-c1coc3c(CC=C(C)C)c(OC)c(OC)cc3c1=O)OCO2,> 235,inactive,–
CC(C)=CCOc1ccc2c(=O)c(-c3ccc4c(c3)OCO4)coc2c1,154,inactive,–
COc1ccc2c(c1)O[C@@H]1COc3cc4c(cc3[C@@]1(O)C2=O)OCO4,–,inactive,–
COc1ccc2c(c1)O[C@@H]1COc3cc(OC)c(OC)cc3[C@@H]1C2=O,–,inactive,–
COc1ccc2c(c1)O[C@@H]1COc3cc(OC)c(OC)cc3[C@]1(O)C2=O,–,inactive,–
COc1cc2c(cc1-c1coc3cc(O)ccc3c1=O)OCO2,–,inactive,–
COc1cc2occ(-c3cc4c(cc3OC)OCO4)c(=O)c2cc1OC,–,inactive,–
COc1ccc2c(c1)O[C@@H]1COc3cc4c(cc3[C@@H]1C2=O)OCO4,93.8,inactive,–
COc1ccc(-c2coc3cc(OCC=C(C)C)ccc3c2=O)cc1,33.3,inactive,–
COc1cc2c(cc1OC)[C@]1(O)C(=O)c3ccc4c(c3O[C@@H]1CO2)C=CC(C)(C)O4 [TEPHROSIN],–,inactive,IC50 (HepG2): 1.35 to 9.85 µM; IC50 [1]: 1.35 to 9.85 µM; IC50 [2]: 1.35 to 9.85 µM; IC50 (B16): 1.35 to 9.85 µM
COc1ccc2c(c1)O[C@@H]1COc3cc4c(cc3[C@]1(O)C2=O)OCO4,–,inactive,–
COc1ccc2c(c1)O[C@@H]1COc3c(cc(OC)c4c3OCO4)[C@]1(O)C2=O,–,inactive,–
COc1cc2c(cc1OC)-c1c(oc3c4c(ccc3c1=O)OC(C)(C)C=C4)CO2 [DEHYDRODEGUELIN],–,inactive,IC50 (HepG2): 0.56 to 16 µM; IC50 [1]: 0.56 to 16 µM; IC50 [2]: 0.56 to 16 µM; IC50 (B16): 0.56 to 16 µM
